Screening data: PubChem, The Scripps Research Institute Molecular Screening Center
EBNA-1 inhibitor: EBNA-1 DNA-binding inhibitors, primary screen, biochemical, fluorescence polarization. inhibition, % at 14.8 µM. 300,000 compounds, 0.34% hits. AID 1950, 2009; in the data active = inhibition above about 28%
ARFGAP1 inh: inhibitors of rat ARFGAP1 GAP activity, primary screen, biochemical, fluorescence polarization, GDP tracer; 360,000 compounds, 0.26% hits; Arfgap1-stimulated ARF1 GTP hydrolysis, GDP FP detection; ADP-ribosylation factor GTPase-activating protein 1 (Rattus norvegicus), Q62848; inhibition, % at 16.5 µM;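 active = inhibition above a per-plate limit, mean inhibition of low control wells plus 3 SD, cut at about 25% in these data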
Target sequence (Q62848 1-136 limits assumed): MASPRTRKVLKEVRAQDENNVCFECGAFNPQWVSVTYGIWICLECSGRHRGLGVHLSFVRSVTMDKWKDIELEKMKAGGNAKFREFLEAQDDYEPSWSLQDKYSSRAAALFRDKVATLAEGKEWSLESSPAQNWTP
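Repeats: one replicate per compound; assay system: rat Arfgap1 catalytic domain, aa 1-136; times: enzyme reaction 120 min at 25 °C after 20 min preincubation; detection: FP of antibody-bound GDP Alexa 633 tracer, ex 620/em 688 nm; benchmarks: high control wells lacking Arfgap1, low control full reaction with DMSO; reagent: human ARF1(Δ1-17)-GTP substrate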
ASAP1 GAP inh: inhibitors of human ASAP1 ArfGAP activity, primary screen, biochemical, fluorescence polarization; Arf-GAP with SH3 domain, ANK repeat and PH domain-containing protein 1 (Homo sapiens), …; ASAP1-stimulated ARF1 GTP hydrolysis, GDP FP detection; inhibition, % at 16.5 µM; 360,000 compounds, 0.19% hits; in the data active = inhibition above about 25%
ZTA DNA inh: ZTA (EBV) inhibition in EBNA-1 counter-screen; P03206; ZTA-DNA binding, fluorescence polarization; inhibition, % at 11 µM; 320,000 compounds, 0.15% hits; AID 2234; in the data active = inhibition above about 33%
Target sequence (P03206 whole entry, looked up): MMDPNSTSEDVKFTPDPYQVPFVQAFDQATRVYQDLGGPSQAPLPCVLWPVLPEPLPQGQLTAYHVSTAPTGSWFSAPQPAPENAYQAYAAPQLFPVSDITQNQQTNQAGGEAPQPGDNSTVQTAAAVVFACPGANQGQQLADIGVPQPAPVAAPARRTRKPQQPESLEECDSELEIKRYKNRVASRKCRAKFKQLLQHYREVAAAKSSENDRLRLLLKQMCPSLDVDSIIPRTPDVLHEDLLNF
ZTA inh confirm: EBV Zta binding to ZRE DNA, inhibitors, confirmation, biochemical, fluorescence polarization, triplicate; shares compounds with ZTA DNA inh; inhibition, % at 11.1 µM; 320 compounds, 30% hits;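 active = mean inhibition across triplicate runs above the hit threshold derived for the original primary screen, cut at about 33% in these data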
EBNA1 counter: EBNA-1 DNA-binding inhibition, counter-screen for ZTA inhibitor project, biochemical, fluorescence polarization. shares compounds with ZTA DNA inh. inhibition, % at 14.8 µM. 320 tested, under 10 active. AID 2362, 2010; call rule not given here
Numbers stand for hits; n = inactive; x = no result shown; + = active, no number. In the library only some 0.75% were active in any assay of this set; here they are far more common.

SMILES	EBNA-1 inhibitor	ARFGAP1 inh	ASAP1 GAP inh	ZTA DNA inh	ZTA inh confirm	EBNA1 counter
O=C(CSc1nc2ccccc2c(=O)n1-c1ccc(F)cc1)Nc1cc(S(=O)(=O)N2CCOCC2)ccc1Cl	n	n	n	n	x	x
O=C(NCc1ccccc1)[C@H]1CCCN1C(=O)[C@H]1CCCN1C(=O)C1CCCCC1	x	n	n	x	x	x
CC(C)(C)n1nnnc1C(c1cccc(C#N)c1)N1CCCc2ccccc21 (configuration not stated)	n	n	n	44.1	n	n
CCOc1ccc(C(=O)Nc2cc(-c3nc4ccccc4[nH]3)ccc2C)cc1[N+](=O)[O-]	n	n	n	n	x	x
CCOc1cc(/C=C\c2[nH]c(=O)[nH]c(=O)c2[N+](=O)[O-])ccc1OC(C)CC (configuration not stated)	n	n	n	38.6	42.7	n
COC(=O)C1=C(C)N(Cc2ccc(C(F)(F)F)cc2)C(=NCc2ccc(C(F)(F)F)cc2)NC1c1ccccc1 (configuration not stated)	x	n	n	x	x	x
Cc1ccc(S(=O)(=O)/N=C2/C=C(Sc3ncn[nH]3)C(=O)c3ccccc32)cc1	n	x	x	41.0	74.9	n
N#C/C(=C/c1ccc(-c2cc(C(=O)O)cc(C(=O)O)c2)o1)c1nc2ccccc2s1	n	x	x	61.0	n	n
Cc1ccccc1OCc1nnc(SCC(=O)NCc2ccco2)n1C	n	n	n	35.0	n	n
COc1ccc(NC(=O)Cc2c(C)n(C(=O)c3ccc(Cl)cc3)c3ccc(OC)cc23)cc1	n	n	n	n	x	x
O=C(COc1ccccc1/C=C\c1[nH]c(=O)[nH]c(=O)c1[N+](=O)[O-])Nc1ccccc1	n	n	n	48.4	71.6	n
CCOc1cc(/C=N/NC(=O)N/N=C/c2ccc(O)c(OCC)c2)ccc1O	n	n	n	n	x	x
O=C(Nc1csnn1)c1csnn1	n	n	n	48.9	n	n
Nc1[nH]c(C(=O)c2ccccc2)c(-c2cccc(C(F)(F)F)c2)c1C(=O)c1c[nH]c2ccccc12	x	n	n	x	x	x
COc1ccc(S(=O)(=O)Nc2cccc(C)n2)c2ccccc12	n	n	n	33.5	n	n
CC(C)c1ccc(Nc2nc(Cl)nc(NCc3ccco3)n2)cc1	n	n	n	n	x	x
Cc1cc2c(cc1C)C(c1ccccc1Br)CC(=O)N2 (configuration not stated)	n	n	n	33.2	n	n
O=S1(=O)N[C@H](Cc2ccccc2)COc2cc(N3CCOCC3)ccc21	x	n	n	x	x	x
Cc1ccc(C(=O)Nc2cccc(C(F)(F)F)c2)cc1NC(=O)c1c[nH]c2cc(C(F)(F)F)ccc2c1=O	x	n	n	x	x	x
COc1ccc(-c2cc(C(=O)NCc3cccs3)no2)cc1	n	n	n	n	x	x
CCCCc1ccc(NC(=O)OC)cc1	n	n	n	166.2	n	n
O=C1C=C(N2CCOCC2)c2ccccc2C1=O	n	n	n	53.9	68.1	n
COc1ccc(NS(=O)(=O)c2ccc3c(c2)[C@H]2C=CC[C@H]2[C@@H](c2ccc(C(=O)O)cc2)N3)cc1	n	n	n	35.2	48.4	n
NC(=O)c1ncn([C@@H]2O[C@H](C(=O)N3CCN(Cc4ccccn4)CC3)[C@@H](O)[C@H]2O)n1	x	n	n	x	x	x
COC(=O)N1C[C@H](OCc2cn(-c3cc(Cl)cc(Cl)c3)nn2)[C@H](OCc2cn(-c3cc(Cl)cc(Cl)c3)nn2)C[C@@H]1c1ccccc1Br	x	n	n	x	x	x
SMILES	EBNA-1 inhibitor	ARFGAP1 inh	ASAP1 GAP inh	ZTA DNA inh	ZTA inh confirm	EBNA1 counter
CCOC(=O)/C(=C\Nc1cccc(OCc2ccccc2)c1)NC(=O)c1ccccc1	x	n	n	x	x	x
O=C1Nc2ccc(Br)cc2/C1=C/c1ccc(C(=O)O)cc1	n	x	x	34.3	46.3	n
CCOC(=O)N[C@@H](Cc1cccnc1)C(=O)N1CCC[C@H]1C(=O)NC1CCCC1	x	n	n	x	x	x
O=C(O)c1cccc(-n2cccc2/C=C/[N+](=O)[O-])c1	n	n	n	56.3	n	n
CN(CC(=O)Nc1ccc(Cl)c(Cl)c1)CC(=O)Nc1ccc2c(c1)OCO2	x	n	n	+	n	n
C=CCN=C1NC(CCc2ccccc2)C(C(=O)OC)=C(C)N1Cc1cccc(C(F)(F)F)c1 (configuration not stated)	x	n	n	x	x	x
Cc1cc(=O)oc(C)c1C(=O)OCC(=O)c1ccc(Cl)cc1	n	n	n	35.9	n	n
CCCCCCC12C(=Cc3cc4c(cc31)OCCO4)c1cc(OC)c(OC)cc1C(CC(=O)NCc1ccccc1)N2C(=O)OC (configuration not stated)	x	n	n	x	x	x
